Measured values taken from publication PMC3063522 (Journal of agricultural and food chemistry, 2011).
≈ marks a conversion by molar mass, not a printed value. Entries after “also recorded” stand apart in the source; their conditions may differ.

Key:
Cytotoxicity [1] = assay type: cell-based; conditions: human, SK-MEL malignant melanoma cells
Method in brief: (§1)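 Anti-proliferative assay run alongside four human tumour lines (SK-MEL, KB, BT-549, SK-OV-3) and two noncancerous kidney lines (Vero, LLC-PK11). Doxorubicin served as the positive control.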

Cytotoxicity [2] = assay type: cell-based; conditions: human, KB oral epidermal carcinoma cells
Method in brief: as §1

Cytotoxicity [3] = assay type: cell-based; conditions: human, BT-549 breast ductal carcinoma cells
Method in brief: as §1

Cytotoxicity [4] = assay type: cell-based; conditions: human, SK-OV-3 ovary carcinoma cells
Method in brief: as §1

Cytotoxicity [5] = assay type: cell-based; conditions: African green monkey, Vero kidney fibroblasts
Method in brief: as §1

Cytotoxicity [6] = assay type: cell-based; conditions: pig, LLC-PK11 kidney epithelial cells
Method in brief: as §1

[7] = Cytotoxicity towards HL-60 cells in the antioxidant assay; assay type: cell-based; conditions: human, HL-60 promyelocytic leukemia cells
[8] = Cytotoxicity to RAW 264.7 cells in the iNOS assay; assay type: cell-based, mouse; conditions: mouse, RAW 264.7 macrophages
Phomopsis viticola = assay: Antifungal broth dilution microbioassay, Phomopsis viticola; assay type: cell-based
Method in brief: (§2)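 Broth microdilution adapted from the NCCLS M27-A yeast method for conidia-forming filamentous plant-pathogenic fungi. The commercial fungicide captan served as the internal standard in every assay. Means were compared by SAS analysis of variance with Fisher's protected LSD. For P. viticola and P. obscurans, activity was read at 120 and 144 h of incubation.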

Phomopsis obscurans = assay: Antifungal broth dilution microbioassay, Phomopsis obscurans; assay type: cell-based
Method in brief: as §2

[9] = system: adult A. aegypti female mosquitoes; assay: Adult mosquito topical toxicity assay; assay type: in vivo; conditions: topical, 3.12 μg per insect; acetone/DMSO control gave 5.8±1.8%
RAW 264.7 cells = assay: Cytotoxicity to RAW 264.7 cells in the iNOS assay; assay type: cell-based, mouse; conditions: RAW 264.7 cells, same assay
mosquito larvae = assay: Mosquito larvae toxicity bioassay; assay type: in vivo; conditions: Figure 4
Method in brief: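 Larval toxicity bioassay, run in triplicate. Controls were untreated, DMSO-acetone carrier, and permethrin as the positive control.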

[10] = homologous standards for the HPLC regression; cited from earlier work
Botrytis cinerea = assay: Antifungal broth dilution microbioassay, Botrytis cinerea; assay type: cell-based
Method in brief: as §2

[11] = 120 and 144 h (from 120 to 144 h)

Compound | IC50 (Cytotoxicity [1]) [µg/mL] | IC50 (Cytotoxicity [2]) [µg/mL] | IC50 (Cytotoxicity [3]) [µg/mL] | IC50 (Cytotoxicity [4]) [µg/mL] | IC50 (Cytotoxicity [5]) [µg/mL] | IC50 (Cytotoxicity [6]) [µg/mL] | IC50 [7] [µg/mL] | IC50 [8] [µg/mL] | Antifungal activity against P. viticola (Phomopsis viticola; 144 h of incubation) | Antifungal activity against P. obscurans (Phomopsis obscurans; 144 h of incubation) | Adult mosquito mortality rate ± SD [9] | Inhibition of iNOS activity (NO production) in RAW 264.7 cells IC50 Cytotoxicity (RAW 264.7 cells) | Antifungal activity against P. obscurans (Phomopsis obscurans; [11]) | Toxicity to mosquito larvae (mosquito larvae) | log P (known constants of standards) [10] | Antifungal activity against P. obscurans (Phomopsis obscurans; 120 h) | Antifungal activity against P. viticola (Phomopsis viticola; at the highest concentrations, Figure 2D) | Growth inhibition of B. cinerea (Botrytis cinerea; 48 h) | Growth inhibition of B. cinerea (Botrytis cinerea; 72 h)
CC1(C)C=Cc2c(O)cc(/C=C/c3ccc(O)cc3)cc2O1 [Compound 10, arahypin-5] | 17.5 (≈ 59.5 µM) | > 25 | > 25 | > 25 | > 25 | 19.5 (≈ 66.2 µM) | 4.5 (≈ 15.3 µM) | 16 (≈ 54.4 µM) | more fungicidal | more fungicidal | 5.8±1.8% |  |  |  |  |  |  |  | 
CC(C)=CCc1c(O)cc(/C=C/c2ccc(O)cc2)cc1O [Compound 2, arachidin-2] | 20 (≈ 67.5 µM) | 22.5 (≈ 75.9 µM) | 7.5 (≈ 25.3 µM) | > 25 | 13.5 (≈ 45.6 µM) | 13.5 (≈ 45.6 µM) | 16 (≈ 54 µM) | > 25 |  |  |  | no cytotoxicity | did not exhibit any activity |  |  |  |  |  | 
COc1cc(/C=C/c2ccc(O)cc2)cc(OC)c1 [Compound 21, pterostilbene] | > 25 | > 25 | > 25 | > 25 | > 25 | > 25 | 21 (≈ 81.9 µM) | > 25 |  |  |  | no cytotoxicity |  | highest activity; also recorded: somewhat greater activity |  |  |  |  | 
CCCc1ccccc1 [propylbenzene] |  |  |  |  |  |  |  |  |  |  |  |  |  |  | 3.69 |  |  |  | 
CC(C)=CCc1c(O)cc(/C=C/c2ccccc2)cc1O [Compound 5, chiricanine A] | 20 (≈ 71.3 µM) | > 25 | > 25 | > 25 | > 25 | 19.5 (≈ 69.6 µM) | 19 (≈ 67.8 µM) | 13 (≈ 46.4 µM) | more fungicidal | more fungicidal; also recorded: very high | 6.7±5.8% |  | highest levels of inhibition | significantly lower toxicity |  |  |  |  | 
CC(C)(O)C(O)Cc1cc(/C=C/c2cc(O)cc(O)c2)ccc1O (centres unmarked) [Compound 7, arahypin-2] | > 25 | > 25 | > 25 | > 25 | > 25 | > 25 | > 25 | > 25 |  | extremely low | marginally active |  | highest levels of inhibition |  |  | very high |  |  | 
CC(C)/C=C/c1c(O)cc(/C=C/c2ccc(O)cc2)cc1O [Compound 3, arachidin-3] | > 25 | > 25 | > 25 | > 25 | > 25 | > 25 | > 25 | > 25 |  |  |  | no cytotoxicity | did not exhibit any activity |  |  |  |  |  | 
Oc1ccc(/C=C/c2cc(O)cc(O)c2)cc1 [Compound 24, resveratrol, reference compound] | > 25 | > 25 | > 25 | > 25 | > 25 | > 25 | 8 (≈ 35 µM) | > 25 |  |  |  | no cytotoxicity |  | significantly lower toxicity |  |  | essentially inactive | minimal activity | no activity
